ChEMBL document CHEMBL5036335, “Functional Characterization of the Nemertide α Family of Peptide Toxins” (J Nat Prod, 2021)

How the values were obtained:
[1] = target: Sodium channel protein type 8 subunit alpha (Mus musculus, UniProt Q9WTU3); experiment: Modulator activity at mouse Nav1.6 expressed in Xenopus laevis oocytes assessed as elicitation in sodium current measured after 1 to 4 days by two-electrode voltage clamp assay; type: cell-based, Oocyte
How it was run: (§1)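 Channel cRNA, with auxiliary subunits rβ1, hβ1 or TipE, transcribed from linearized plasmids; 50 nL of 1 ng/nL injected into stage V–VI X. laevis oocytes, kept in 96 mM NaCl, 2 mM KCl, 1.8 mM CaCl2, 2 mM MgCl2, 5 mM HEPES pH 7.4 with gentamycin. Two-electrode voltage clamp at 18–22 °C in same bath solution; 3 M KCl electrodes of 0.8–1.5 MΩ; currents filtered at 1 kHz, sampled at 20 kHz. EC50 from Hill equation fit.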

[2] = Modulator activity at german cockroach Nav1 expressed in Xenopus laevis oocytes assessed as elicitation in sodium current measured after 1 to 4 days by two-electrode voltage clamp assay; type: cell-based; conditions: Blattella germanica, Oocyte; how it was run: as §1
[3] = Toxicity in Artemia salina assessed as mortality incubated for 24 hrs in dark by microwell assay; type: organism-based
How it was run: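 Nauplii hatched from cysts in aerated artificial seawater (33 g/L), harvested at 24 h, RT. Peptide at 0.003–300 μM in water, in duplicate wells with water control, plus 10–15 nauplii in salt water. Dead and immobilized nauplii counted under a microscope, then the rest killed with MeOH and all counted. % dead or immobilized per well; EC50 by nonlinear regression.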

[4] = target: Sodium channel protein type 3 subunit alpha (Rattus norvegicus, UniProt P08104); experiment: Modulator activity at rat Nav1.3 expressed in Xenopus laevis oocytes assessed as elicitation in sodium current measured after 1 to 4 days by two-electrode voltage clamp assay; type: cell-based, Oocyte; how it was run: as §1
[5] = target: Sodium channel protein type 1 subunit alpha (Homo sapiens, UniProt P35498); experiment: Modulator activity at human Nav1.1 expressed in Xenopus laevis oocytes assessed as elicitation in sodium current measured after 1 to 4 days by two-electrode voltage clamp assay; type: cell-based, Oocyte; how it was run: as §1
[6] = target: Sodium channel protein type 5 subunit alpha (Homo sapiens, UniProt Q14524); experiment: Modulator activity at human Nav1.5 expressed in Xenopus laevis oocytes assessed as elicitation in sodium current measured after 1 to 4 days by two-electrode voltage clamp assay; type: cell-based, Oocyte; how it was run: as §1
[7] = target: Sodium channel protein type 4 subunit alpha (Rattus norvegicus, UniProt P15390); experiment: Modulator activity at rat Nav1.4 expressed in Xenopus laevis oocytes assessed as elicitation in sodium current measured after 1 to 4 days by two-electrode voltage clamp assay; type: cell-based, Oocyte; how it was run: as §1
[8] = target: Sodium channel protein type 10 subunit alpha (Rattus norvegicus, UniProt Q62968); experiment: Modulator activity at rat Nav1.8 expressed in Xenopus laevis oocytes assessed as elicitation in sodium current measured after 1 to 4 days by two-electrode voltage clamp assay; type: cell-based; conditions: oocyte
Chain of Sodium channel protein type 10 subunit alpha (Q62968 whole entry): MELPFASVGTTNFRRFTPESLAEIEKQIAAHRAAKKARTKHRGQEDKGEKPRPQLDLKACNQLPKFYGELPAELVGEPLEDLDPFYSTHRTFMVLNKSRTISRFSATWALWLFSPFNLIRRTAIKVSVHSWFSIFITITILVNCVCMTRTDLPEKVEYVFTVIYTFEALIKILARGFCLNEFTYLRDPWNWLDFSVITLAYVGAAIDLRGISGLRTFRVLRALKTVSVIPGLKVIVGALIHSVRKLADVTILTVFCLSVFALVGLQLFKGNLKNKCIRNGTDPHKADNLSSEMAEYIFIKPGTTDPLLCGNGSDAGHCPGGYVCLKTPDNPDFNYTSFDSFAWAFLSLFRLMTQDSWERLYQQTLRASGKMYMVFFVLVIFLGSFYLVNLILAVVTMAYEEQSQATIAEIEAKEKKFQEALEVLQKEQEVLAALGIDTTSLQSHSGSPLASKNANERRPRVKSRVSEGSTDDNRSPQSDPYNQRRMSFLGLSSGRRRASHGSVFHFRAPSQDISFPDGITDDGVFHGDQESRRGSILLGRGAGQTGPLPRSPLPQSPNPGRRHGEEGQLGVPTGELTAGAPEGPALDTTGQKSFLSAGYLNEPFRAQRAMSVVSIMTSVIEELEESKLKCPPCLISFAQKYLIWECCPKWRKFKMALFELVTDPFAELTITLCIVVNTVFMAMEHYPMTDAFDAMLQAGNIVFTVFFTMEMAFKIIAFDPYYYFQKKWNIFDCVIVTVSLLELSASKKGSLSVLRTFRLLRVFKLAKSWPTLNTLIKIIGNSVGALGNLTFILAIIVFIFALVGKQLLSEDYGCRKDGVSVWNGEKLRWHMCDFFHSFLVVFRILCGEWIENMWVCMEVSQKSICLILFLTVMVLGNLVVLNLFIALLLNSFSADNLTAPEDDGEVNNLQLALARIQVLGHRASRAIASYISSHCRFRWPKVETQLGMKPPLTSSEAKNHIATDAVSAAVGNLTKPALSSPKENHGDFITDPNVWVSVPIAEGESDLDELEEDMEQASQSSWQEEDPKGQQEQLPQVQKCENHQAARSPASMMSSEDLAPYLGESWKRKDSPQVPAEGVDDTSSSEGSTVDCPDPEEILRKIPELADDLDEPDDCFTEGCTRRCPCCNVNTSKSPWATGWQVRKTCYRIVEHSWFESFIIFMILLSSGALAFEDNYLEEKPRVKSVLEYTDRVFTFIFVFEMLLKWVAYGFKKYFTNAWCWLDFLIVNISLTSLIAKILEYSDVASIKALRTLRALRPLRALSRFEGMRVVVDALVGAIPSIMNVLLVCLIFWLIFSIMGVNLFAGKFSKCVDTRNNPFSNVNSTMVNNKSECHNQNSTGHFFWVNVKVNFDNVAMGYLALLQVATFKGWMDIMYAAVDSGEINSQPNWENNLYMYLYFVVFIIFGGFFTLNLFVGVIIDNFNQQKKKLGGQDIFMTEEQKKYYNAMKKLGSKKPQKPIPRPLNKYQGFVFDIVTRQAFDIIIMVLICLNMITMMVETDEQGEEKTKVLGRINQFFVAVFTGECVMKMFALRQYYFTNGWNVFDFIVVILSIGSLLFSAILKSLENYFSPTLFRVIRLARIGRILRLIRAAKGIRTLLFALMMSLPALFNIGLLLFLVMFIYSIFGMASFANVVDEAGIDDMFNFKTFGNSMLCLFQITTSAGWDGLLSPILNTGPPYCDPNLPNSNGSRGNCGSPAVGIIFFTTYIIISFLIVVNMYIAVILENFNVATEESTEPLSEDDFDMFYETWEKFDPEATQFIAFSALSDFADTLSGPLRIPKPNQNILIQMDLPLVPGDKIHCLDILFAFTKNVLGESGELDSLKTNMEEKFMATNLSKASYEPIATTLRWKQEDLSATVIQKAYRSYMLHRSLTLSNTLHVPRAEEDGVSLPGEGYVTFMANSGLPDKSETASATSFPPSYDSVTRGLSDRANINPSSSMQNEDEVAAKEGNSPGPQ
How it was run: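 Channel cRNA transcribed from linearized plasmid; 50 nL at 1 ng/nL injected into stage V–VI oocytes. Oocytes held in 96 mM NaCl, 2 mM KCl, 1.8 mM CaCl2, 2 mM MgCl2, 5 mM HEPES pH 7.4 with gentamycin. TEVC at 18–22 °C in the same solution, electrodes 3 M KCl, 0.8–1.5 MΩ. Currents filtered 1 kHz, sampled 20 kHz. EC50 from Hill equation fit.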

[9] = target: Sodium channel protein type 2 subunit alpha (Rattus norvegicus, UniProt P04775); experiment: Modulator activity at rat Nav1.2 expressed in Xenopus laevis oocytes assessed as elicitation in sodium current measured after 1 to 4 days by two-electrode voltage clamp assay; type: cell-based, Oocyte; how it was run: as §1
[10] = target: Sodium channel protein type 9 subunit alpha (Homo sapiens, UniProt Q15858); experiment: Modulator activity at human Nav1.7 expressed in Xenopus laevis oocytes assessed as elicitation in sodium current measured after 1 to 4 days by two-electrode voltage clamp assay; type: cell-based, Oocyte; how it was run: as §1
Chain of Sodium channel protein type 9 subunit alpha (Q15858 whole entry): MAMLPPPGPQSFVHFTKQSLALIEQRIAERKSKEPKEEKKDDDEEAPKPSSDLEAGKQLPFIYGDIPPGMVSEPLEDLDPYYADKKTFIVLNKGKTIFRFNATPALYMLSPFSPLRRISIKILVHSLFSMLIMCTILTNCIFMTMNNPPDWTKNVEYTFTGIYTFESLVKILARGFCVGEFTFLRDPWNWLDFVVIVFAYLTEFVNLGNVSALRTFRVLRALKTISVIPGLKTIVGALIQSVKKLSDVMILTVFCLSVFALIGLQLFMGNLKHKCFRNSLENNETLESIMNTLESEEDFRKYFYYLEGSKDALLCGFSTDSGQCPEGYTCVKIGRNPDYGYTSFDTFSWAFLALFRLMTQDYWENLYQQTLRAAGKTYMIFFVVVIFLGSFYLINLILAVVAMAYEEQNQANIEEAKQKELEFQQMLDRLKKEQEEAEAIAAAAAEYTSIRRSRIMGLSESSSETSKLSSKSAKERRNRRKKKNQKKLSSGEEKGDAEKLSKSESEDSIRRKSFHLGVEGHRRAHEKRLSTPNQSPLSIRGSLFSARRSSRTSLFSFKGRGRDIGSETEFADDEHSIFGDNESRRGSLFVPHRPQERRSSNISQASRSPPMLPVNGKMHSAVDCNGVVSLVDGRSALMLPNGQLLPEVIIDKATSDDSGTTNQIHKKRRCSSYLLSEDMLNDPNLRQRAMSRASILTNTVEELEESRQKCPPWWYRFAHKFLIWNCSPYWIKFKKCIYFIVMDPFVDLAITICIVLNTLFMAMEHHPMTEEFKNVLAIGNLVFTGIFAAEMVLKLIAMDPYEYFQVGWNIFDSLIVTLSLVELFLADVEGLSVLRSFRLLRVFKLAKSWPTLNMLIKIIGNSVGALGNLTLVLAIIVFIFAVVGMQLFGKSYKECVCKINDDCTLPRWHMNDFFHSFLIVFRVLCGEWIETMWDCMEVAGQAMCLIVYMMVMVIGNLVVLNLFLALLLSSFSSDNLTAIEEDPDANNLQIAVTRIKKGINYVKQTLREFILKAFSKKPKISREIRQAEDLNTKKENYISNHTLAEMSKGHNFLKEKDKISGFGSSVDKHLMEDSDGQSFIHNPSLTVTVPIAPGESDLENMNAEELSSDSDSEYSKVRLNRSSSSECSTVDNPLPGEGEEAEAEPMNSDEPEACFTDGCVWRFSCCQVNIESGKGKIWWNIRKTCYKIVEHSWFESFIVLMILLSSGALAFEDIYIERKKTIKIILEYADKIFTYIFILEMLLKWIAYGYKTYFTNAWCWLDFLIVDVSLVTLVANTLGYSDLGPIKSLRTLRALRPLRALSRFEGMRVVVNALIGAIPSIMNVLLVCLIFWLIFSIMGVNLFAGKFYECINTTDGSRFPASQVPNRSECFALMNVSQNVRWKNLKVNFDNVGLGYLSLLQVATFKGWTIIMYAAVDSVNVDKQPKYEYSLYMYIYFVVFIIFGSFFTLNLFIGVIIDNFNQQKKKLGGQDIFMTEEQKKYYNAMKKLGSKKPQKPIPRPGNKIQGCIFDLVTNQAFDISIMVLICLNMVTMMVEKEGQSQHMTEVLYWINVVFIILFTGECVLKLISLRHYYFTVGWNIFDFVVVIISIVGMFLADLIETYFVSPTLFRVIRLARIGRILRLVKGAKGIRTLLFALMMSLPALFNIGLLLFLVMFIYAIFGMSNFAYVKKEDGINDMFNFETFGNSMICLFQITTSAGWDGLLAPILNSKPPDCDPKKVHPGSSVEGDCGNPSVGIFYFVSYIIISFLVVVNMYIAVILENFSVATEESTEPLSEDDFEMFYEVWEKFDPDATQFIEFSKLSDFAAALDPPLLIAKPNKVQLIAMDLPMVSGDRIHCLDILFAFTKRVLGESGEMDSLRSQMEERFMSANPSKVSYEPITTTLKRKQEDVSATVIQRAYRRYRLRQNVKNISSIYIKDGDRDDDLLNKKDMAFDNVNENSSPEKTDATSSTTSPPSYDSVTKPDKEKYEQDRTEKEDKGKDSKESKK

Row | SMILES | EC50 ([1]; oocyte) | EC50 [2] | EC50 at 24 h [3] | EC50 ([4]; oocyte) | EC50 ([5]; oocyte) | EC50 ([6]; oocyte) | EC50 ([7]; oocyte) | EC50 [8] | EC50 ([9]; oocyte) | EC50 ([10]; oocyte) | EC50 [1] | EC50 [4] | EC50 [5] | EC50 [6] | EC50 [7] | EC50 [9] | EC50 [10]
1 | CC[C@H](C)[C@@H]1NC(=O)[C@@H](NC(=O)CN)CSSC[C@@H]2NC(=O)[C@@H]3CSSC[C@@H](C(=O)N[C@@H](CC(N)=O)C(=O)N[C@H](CCCCN)C(=O)N4C[C@@H](O)C[C@H]4C(=O)N[C@@H](CC(N)=O)C(=O)N[C@@H](CCC(N)=O)C(=O)O)NC(=O)[C@H](Cc4cnc[nH]4)NC(=O)[C@H](Cc4ccccc4)NC(=O)[C@H](CC(N)=O)NC(=O)[C@H](Cc4c[nH]c5ccccc45)NC(=O)CNC(=O)[C@H](CSSC[C@H](NC(=O)[C@H](CCSC)NC(=O)[C@H](CO)NC(=O)CNC(=O)[C@H](C(C)C)NC(=O)[C@@H]4CCCN4C1=O)C(=O)N[C@@H]([C@@H](C)O)C(=O)N[C@@H](CC(C)C)C(=O)N[C@@H](CO)C(=O)N[C@@H](CC(N)=O)C(=O)NCC(=O)N3)NC(=O)[C@H](CC(N)=O)NC(=O)[C@H](CCCCN)NC(=O)[C@H]([C@@H](C)O)NC2=O | 148 nM | 9.5 nM | 6100 nM | 170 nM | 172 nM | 156 nM | 811 nM | Not Active | 50.4 nM | 129 nM |  |  |  |  |  |  | 
2 | CC[C@H](C)[C@@H]1NC(=O)[C@@H](NC(=O)CN)CSSC[C@@H]2NC(=O)[C@@H]3CSSC[C@@H](C(=O)N[C@@H](CC(N)=O)C(=O)N4C[C@@H](O)C[C@H]4C(=O)N4C[C@@H](O)C[C@H]4C(=O)N[C@@H](CC(N)=O)C(=O)N[C@@H](CCC(N)=O)C(=O)O)NC(=O)[C@H](CCCCN)NC(=O)[C@H](Cc4ccccc4)NC(=O)[C@H](CC(N)=O)NC(=O)[C@H](Cc4c[nH]c5ccccc45)NC(=O)CNC(=O)[C@H](CSSC[C@H](NC(=O)[C@H](Cc4ccccc4)NC(=O)[C@H](CO)NC(=O)CNC(=O)[C@H]([C@@H](C)O)NC(=O)[C@H](CO)NC1=O)C(=O)N[C@@H]([C@@H](C)O)C(=O)N[C@@H](CC(C)C)C(=O)N[C@@H](CO)C(=O)N[C@@H](CCCCN)C(=O)NCC(=O)N3)NC(=O)[C@H](CC(N)=O)NC(=O)[C@H](CCCCN)NC(=O)[C@H]([C@@H](C)O)NC2=O |  | 11.1 nM | 400 nM |  |  |  |  | Not Active |  |  | 124 nM | 12.9 nM | 92 nM | 27.8 nM | 14.6 nM | 134 nM | 80.5 nM
3 | CC[C@H](C)[C@@H]1NC(=O)[C@@H](NC(=O)CN)CSSC[C@@H]2NC(=O)[C@@H]3CSSC[C@@H](C(=O)N[C@@H](CC(N)=O)C(=O)N4C[C@@H](O)C[C@H]4C(=O)N4C[C@@H](O)C[C@H]4C(=O)N[C@@H](CC(N)=O)C(=O)N[C@@H](CCC(N)=O)C(=O)O)NC(=O)[C@H](CCCCN)NC(=O)[C@H](Cc4ccccc4)NC(=O)[C@H](CC(N)=O)NC(=O)[C@H](Cc4c[nH]c5ccccc45)NC(=O)CNC(=O)[C@H](CSSC[C@H](NC(=O)[C@H](C(C)C)NC(=O)[C@H](CO)NC(=O)CNC(=O)[C@H]([C@@H](C)O)NC(=O)[C@H](C)NC1=O)C(=O)N[C@@H]([C@@H](C)O)C(=O)N[C@@H](CC(C)C)C(=O)N[C@@H](CO)C(=O)N[C@@H](CCCCN)C(=O)NCC(=O)N3)NC(=O)[C@H](CC(N)=O)NC(=O)[C@H](CCCCN)NC(=O)[C@H]([C@@H](C)O)NC2=O |  | 87.2 nM | 2900 nM |  |  |  |  | Not Active |  |  | 1360 nM | 128 nM | 126 nM | 149 nM | 1150 nM | 97.9 nM | 1300 nM
4 | CC[C@H](C)[C@@H]1NC(=O)[C@@H](NC(=O)CN)CSSC[C@@H]2NC(=O)[C@@H]3CSSC[C@@H](C(=O)N[C@@H](CC(N)=O)C(=O)N4C[C@@H](O)C[C@H]4C(=O)N4C[C@@H](O)C[C@H]4C(=O)N[C@@H](CC(N)=O)C(=O)N[C@@H](CCC(N)=O)C(=O)O)NC(=O)[C@H](Cc4cnc[nH]4)NC(=O)[C@H](Cc4ccccc4)NC(=O)[C@H](CC(N)=O)NC(=O)[C@H](Cc4c[nH]c5ccccc45)NC(=O)CNC(=O)[C@H](CSSC[C@H](NC(=O)[C@H](Cc4ccccc4)NC(=O)[C@H](CO)NC(=O)CNC(=O)[C@H]([C@@H](C)O)NC(=O)[C@H](C)NC1=O)C(=O)N[C@@H]([C@@H](C)O)C(=O)N[C@@H](CC(C)C)C(=O)N[C@@H](CO)C(=O)N[C@@H](CCCCN)C(=O)NCC(=O)N3)NC(=O)[C@H](CC(N)=O)NC(=O)[C@H](CCCCN)NC(=O)[C@H]([C@@H](C)O)NC2=O |  | 7.8 nM | 400 nM |  |  |  |  | Not Active |  |  | 66.9 nM | 9.4 nM | 102 nM | 133 nM | 15.4 nM | 156 nM | 73 nM
5 | CC[C@H](C)[C@@H]1NC(=O)[C@@H](NC(=O)CN)CSSC[C@@H]2NC(=O)[C@@H]3CSSC[C@@H](C(=O)N[C@@H](CC(N)=O)C(=O)N4C[C@@H](O)C[C@H]4C(=O)N4C[C@@H](O)C[C@H]4C(=O)N[C@@H](CC(N)=O)C(=O)N[C@@H](CCC(N)=O)C(=O)O)NC(=O)[C@H](CCCCN)NC(=O)[C@H](Cc4ccccc4)NC(=O)[C@H](CC(N)=O)NC(=O)[C@H](Cc4c[nH]c5ccccc45)NC(=O)CNC(=O)[C@H](CSSC[C@H](NC(=O)CNC(=O)[C@H](CO)NC(=O)CNC(=O)[C@H]([C@@H](C)O)NC(=O)[C@H](CCCCN)NC1=O)C(=O)N[C@@H]([C@@H](C)O)C(=O)N[C@@H](CC(C)C)C(=O)N[C@@H](CO)C(=O)N[C@@H](CCCCN)C(=O)NCC(=O)N3)NC(=O)[C@H](CC(N)=O)NC(=O)[C@H](CCCCN)NC(=O)[C@H]([C@@H](C)O)NC2=O |  | 97.5 nM | 4700 nM |  |  |  |  | Not Active |  |  | 92.8 nM | 139 nM | 126 nM | 108 nM | 150 nM | 138 nM | 102 nM
6 | CC[C@H](C)[C@@H]1NC(=O)[C@@H](NC(=O)CN)CSSC[C@@H]2NC(=O)[C@@H]3CSSC[C@@H](C(=O)N[C@@H](CC(N)=O)C(=O)N4C[C@@H](O)C[C@H]4C(=O)N4C[C@@H](O)C[C@H]4C(=O)N[C@@H](CC(N)=O)C(=O)N[C@@H](CCC(N)=O)C(=O)O)NC(=O)[C@H](Cc4cnc[nH]4)NC(=O)[C@H](Cc4ccccc4)NC(=O)[C@H](CC(N)=O)NC(=O)[C@H](Cc4c[nH]c5ccccc45)NC(=O)CNC(=O)[C@H](CSSC[C@H](NC(=O)[C@H](Cc4ccccc4)NC(=O)[C@H](CO)NC(=O)CNC(=O)[C@H]([C@@H](C)O)NC(=O)[C@H](CCCCN)NC1=O)C(=O)N[C@@H]([C@@H](C)O)C(=O)N[C@@H](CC(C)C)C(=O)N[C@@H](CO)C(=O)N[C@@H](CCCCN)C(=O)NCC(=O)N3)NC(=O)[C@H](CC(N)=O)NC(=O)[C@H](CCCCN)NC(=O)[C@H]([C@@H](C)O)NC2=O |  | 2.6 nM | 2800 nM |  |  |  |  | Not Active |  |  | 36.3 nM | 106 nM | 7.9 nM | 215 nM | 46.4 nM | 24.3 nM | 97.2 nM
